# Source: ChEMBL document CHEMBL4425140, “Discovery of a Potent and Selective Coactivator Associated Arginine Methyltransferase 1 (CARM1) Inhibitor by Virtual Screening” (J Med Chem, 2016)
# Calls of active or inactive are those of the source. No cut-off for these calls is given here.
# Tests used:
# [1] = target: Protein arginine N-methyltransferase 6 (Homo sapiens, UniProt Q96LA8); test: Inhibition of PRMT6 (unknown origin)
# [2] = target: T1, Histone-arginine methyltransferase CARM1 (Homo sapiens) (UniProt Q86X55); test: Inhibition of CARM1 in HEK293 cells assessed as reduction in BAF155 methylation at 10 uM incubated for 48 hrs by SDS-PAGE and immunoblotting
# T1 sequence (whole entry): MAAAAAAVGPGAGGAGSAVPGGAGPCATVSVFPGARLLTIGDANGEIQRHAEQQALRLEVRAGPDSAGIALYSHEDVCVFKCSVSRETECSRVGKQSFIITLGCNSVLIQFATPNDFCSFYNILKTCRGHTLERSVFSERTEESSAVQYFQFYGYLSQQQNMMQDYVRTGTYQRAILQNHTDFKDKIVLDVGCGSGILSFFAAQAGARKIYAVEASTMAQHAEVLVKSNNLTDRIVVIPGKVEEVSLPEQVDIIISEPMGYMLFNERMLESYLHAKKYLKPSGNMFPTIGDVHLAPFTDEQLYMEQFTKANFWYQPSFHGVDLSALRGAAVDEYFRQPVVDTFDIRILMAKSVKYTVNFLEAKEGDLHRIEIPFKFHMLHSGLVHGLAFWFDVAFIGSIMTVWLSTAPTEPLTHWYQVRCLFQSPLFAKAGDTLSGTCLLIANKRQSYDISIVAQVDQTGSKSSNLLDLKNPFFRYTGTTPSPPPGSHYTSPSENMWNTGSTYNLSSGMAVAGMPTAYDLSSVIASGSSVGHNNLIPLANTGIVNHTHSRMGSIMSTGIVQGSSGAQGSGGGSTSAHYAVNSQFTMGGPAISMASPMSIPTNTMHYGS
# [3] = target: T2, Histone-arginine methyltransferase CARM1 (Homo sapiens, UniProt Q86X55); test: Inhibition of full-length Halo-tagged human CARM1 (1 to 608 residues) expressed in 293-F cells using [3H]-SAM and biotinylated histone peptides by scintillation proximity based radiometric assay; assay type: cell-based
# T2 sequence (Q86X55 whole entry): T1 sequence (whole entry)
# [4] = target: Protein arginine N-methyltransferase 8 (Homo sapiens, UniProt Q9NR22); test: Inhibition of PRMT8 (unknown origin)
# Chain of Protein arginine N-methyltransferase 8 (Q9NR22 whole entry, the tested form may be a part): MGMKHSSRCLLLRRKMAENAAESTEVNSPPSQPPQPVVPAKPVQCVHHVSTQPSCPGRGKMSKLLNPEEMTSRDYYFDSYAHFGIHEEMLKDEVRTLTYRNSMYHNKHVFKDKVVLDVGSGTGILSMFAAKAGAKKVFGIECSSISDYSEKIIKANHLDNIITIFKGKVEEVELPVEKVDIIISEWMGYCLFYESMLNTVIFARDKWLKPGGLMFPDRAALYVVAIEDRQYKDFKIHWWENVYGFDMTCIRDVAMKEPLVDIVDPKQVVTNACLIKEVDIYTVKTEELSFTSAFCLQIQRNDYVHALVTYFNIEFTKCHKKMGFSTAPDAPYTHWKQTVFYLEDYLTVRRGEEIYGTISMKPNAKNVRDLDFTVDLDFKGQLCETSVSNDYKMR
# [5] = target: T1, Histone-arginine methyltransferase CARM1 (Homo sapiens); test: Inhibition of full-length Halo-tagged human CARM1 (1 to 608 residues) expressed in 293-F cells at 10 uM using [3H]-SAM and biotinylated histone peptides by scintillation proximity based radiometric assay; assay type: cell-based
# Method in brief: (§1)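 Radiometric scintillation proximity assay. Tag-cleaved full-length human CARM1 (1–608) at 25 nM, with 0.7 μM C-terminally biotinylated H3 1–25 peptide and 1.9 μM [3H]-SAM in 20 mM bicine pH 8.5. Transfer of tritiated methyl to the peptide counted as cpm. Single compound concentration per line.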
# [6] = target: T1, Histone-arginine methyltransferase CARM1 (Homo sapiens); test: Inhibition of full-length Halo-tagged human CARM1 (1 to 608 residues) expressed in 293-F cells at 50 uM using [3H]-SAM and biotinylated histone peptides by scintillation proximity based radiometric assay; assay type: cell-based; method in brief: as §1
# [7] = Selectivity index, ratio of IC50 for RMT6 (unknown origin) to IC50 for full-length Halo-tagged human CARM1 (1 to 608 residues) expressed in 293-F cells; assay type: cell-based
# [8] = target: Protein arginine N-methyltransferase 1 (Homo sapiens, UniProt Q99873); test: Inhibition of PRMT1 (unknown origin)
# Chain of Protein arginine N-methyltransferase 1 (Q99873 whole entry): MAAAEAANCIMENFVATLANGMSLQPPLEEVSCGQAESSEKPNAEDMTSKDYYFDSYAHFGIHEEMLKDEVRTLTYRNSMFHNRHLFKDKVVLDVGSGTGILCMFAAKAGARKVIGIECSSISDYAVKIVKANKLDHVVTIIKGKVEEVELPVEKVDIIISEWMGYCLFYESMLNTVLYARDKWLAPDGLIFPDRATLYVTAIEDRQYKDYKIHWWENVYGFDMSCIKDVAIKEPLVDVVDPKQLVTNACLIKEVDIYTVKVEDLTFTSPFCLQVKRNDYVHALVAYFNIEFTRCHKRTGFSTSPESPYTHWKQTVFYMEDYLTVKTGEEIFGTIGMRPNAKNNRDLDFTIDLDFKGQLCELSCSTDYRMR
# [9] = target: Protein arginine N-methyltransferase 3 (Homo sapiens, UniProt O60678); test: Inhibition of PRMT3 (unknown origin)
# Chain of Protein arginine N-methyltransferase 3 (O60678 whole entry): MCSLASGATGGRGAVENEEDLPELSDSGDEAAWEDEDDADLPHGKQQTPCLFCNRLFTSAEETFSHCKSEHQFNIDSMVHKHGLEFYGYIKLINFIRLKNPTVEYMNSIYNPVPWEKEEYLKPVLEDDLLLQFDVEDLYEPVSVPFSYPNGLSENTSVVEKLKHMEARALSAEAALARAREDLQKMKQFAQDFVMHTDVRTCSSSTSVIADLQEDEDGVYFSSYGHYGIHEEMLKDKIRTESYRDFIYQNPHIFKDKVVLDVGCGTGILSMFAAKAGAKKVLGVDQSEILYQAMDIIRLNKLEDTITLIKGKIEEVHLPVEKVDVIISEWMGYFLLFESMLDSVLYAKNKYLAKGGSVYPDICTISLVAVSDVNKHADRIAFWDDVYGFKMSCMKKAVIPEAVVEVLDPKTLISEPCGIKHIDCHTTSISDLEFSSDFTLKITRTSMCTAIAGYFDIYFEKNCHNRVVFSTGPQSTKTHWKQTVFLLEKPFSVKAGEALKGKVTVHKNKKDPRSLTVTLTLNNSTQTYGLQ
# [10] = target: Protein arginine N-methyltransferase 5 (Homo sapiens, UniProt O14744); test: Inhibition of PRMT5 (unknown origin)
# Chain of Protein arginine N-methyltransferase 5 (O14744 whole entry): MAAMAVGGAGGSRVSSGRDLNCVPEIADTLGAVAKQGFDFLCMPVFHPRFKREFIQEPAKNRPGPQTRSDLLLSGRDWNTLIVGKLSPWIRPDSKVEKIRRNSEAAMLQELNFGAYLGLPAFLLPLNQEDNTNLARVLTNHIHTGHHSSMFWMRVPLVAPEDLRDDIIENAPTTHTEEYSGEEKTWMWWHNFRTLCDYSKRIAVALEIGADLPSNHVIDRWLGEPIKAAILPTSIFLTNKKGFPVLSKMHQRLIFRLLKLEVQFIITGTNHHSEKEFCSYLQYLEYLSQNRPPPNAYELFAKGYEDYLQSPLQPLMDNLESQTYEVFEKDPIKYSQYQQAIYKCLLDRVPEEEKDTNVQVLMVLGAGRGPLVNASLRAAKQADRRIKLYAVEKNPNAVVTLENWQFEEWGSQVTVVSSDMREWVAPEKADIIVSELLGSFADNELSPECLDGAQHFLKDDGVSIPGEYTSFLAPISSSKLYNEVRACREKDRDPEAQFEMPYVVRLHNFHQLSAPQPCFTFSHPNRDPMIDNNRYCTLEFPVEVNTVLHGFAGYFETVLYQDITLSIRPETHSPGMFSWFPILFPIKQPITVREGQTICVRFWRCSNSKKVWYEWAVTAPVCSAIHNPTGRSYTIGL
# [11] = target: T3, Protein arginine N-methyltransferase 7 (Homo sapiens, UniProt Q9NVM4); test: Inhibition of PRMT7 (unknown origin)
# T3 sequence (Q9NVM4 whole entry): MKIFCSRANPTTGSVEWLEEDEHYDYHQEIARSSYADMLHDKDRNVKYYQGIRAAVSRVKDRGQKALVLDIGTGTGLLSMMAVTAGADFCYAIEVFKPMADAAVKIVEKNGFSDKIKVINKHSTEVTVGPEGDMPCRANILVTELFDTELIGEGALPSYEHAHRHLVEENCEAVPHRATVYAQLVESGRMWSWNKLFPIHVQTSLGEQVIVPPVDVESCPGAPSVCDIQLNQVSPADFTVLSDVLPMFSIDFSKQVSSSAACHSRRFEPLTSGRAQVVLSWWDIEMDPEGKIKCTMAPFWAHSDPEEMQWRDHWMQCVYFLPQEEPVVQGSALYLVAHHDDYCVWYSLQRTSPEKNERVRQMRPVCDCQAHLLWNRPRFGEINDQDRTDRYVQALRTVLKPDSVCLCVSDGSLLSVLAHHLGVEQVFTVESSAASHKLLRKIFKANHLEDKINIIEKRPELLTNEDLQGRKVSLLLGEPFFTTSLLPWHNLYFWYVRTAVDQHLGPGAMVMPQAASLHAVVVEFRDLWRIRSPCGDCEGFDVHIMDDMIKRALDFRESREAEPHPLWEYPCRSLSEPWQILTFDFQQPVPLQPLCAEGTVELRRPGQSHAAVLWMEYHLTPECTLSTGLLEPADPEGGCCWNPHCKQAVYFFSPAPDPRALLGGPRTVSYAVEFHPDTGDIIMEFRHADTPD
# [12] = target: T1, Histone-arginine methyltransferase CARM1 (Homo sapiens); test: Non-competitive inhibition of full-length Halo-tagged human CARM1 (1 to 608 residues) expressed in 293-F cells using [3H]-SAM and increasing biotinylated histone peptides by scintillation proximity based radiometric assay; assay type: cell-based
# [13] = target: T1, Histone-arginine methyltransferase CARM1 (Homo sapiens); test: Non-competitive inhibition of full-length Halo-tagged human CARM1 (1 to 608 residues) expressed in 293-F cells using increasing [3H]-SAM and biotinylated histone peptides by scintillation proximity based radiometric assay; assay type: cell-based
# [14] = target: T1, Histone-arginine methyltransferase CARM1 (Homo sapiens); test: Inhibition of CARM1 in HEK293 cells assessed as reduction in BAF155 methylation at 1 uM incubated for 48 hrs by SDS-PAGE and immunoblotting
# [15] = target: T1, Histone-arginine methyltransferase CARM1 (Homo sapiens); test: Binding affinity to full-length Halo-tagged human CARM1 (1 to 608 residues) expressed in 293-F cells assessed as change in melting temperature by Sypro orange dye based differential scanning fluorimetry; assay type: cell-based
# [16] = target: T1, Histone-arginine methyltransferase CARM1 (Homo sapiens); test: Binding affinity to full-length Halo-tagged human CARM1 (1 to 608 residues) expressed in 293-F cells assessed as change in aggregation temperature by differential static light scattering; assay type: cell-based
# Method in brief: (§2)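 Full-length human CARM1 (residues 1–608) expressed as a HaloTag fusion in FreeStyle 293-F cells, HaloTag-purified, tag removed with TEV. Heated from 30 to 80 °C at 1 °C/min; aggregation temperature shift read by static light scattering.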
# [17] = target: T1, Histone-arginine methyltransferase CARM1 (Homo sapiens); test: Binding affinity to full-length Halo-tagged human CARM1 (1 to 608 residues) expressed in 293-F cells assessed as change in melting temperature in presencee of SAM by Sypro orange dye based differential scanning fluorimetry; assay type: cell-based
# [18] = target: T1, Histone-arginine methyltransferase CARM1 (Homo sapiens); test: Binding affinity to full-length Halo-tagged human CARM1 (1 to 608 residues) expressed in 293-F cells assessed as change in aggregation temperature in presence of SAM by differential static light scattering; assay type: cell-based; method in brief: as §2
# [19] = target: T2, Histone-arginine methyltransferase CARM1; test: Binding affinity to full-length Halo-tagged human CARM1 (1 to 608 residues) expressed in 293-F cells by surface plasmon resonance assay
# Method in brief: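 About 4500 RU of CARM1 amine-coupled to a CM5 chip, blank cell used for reference subtraction. Compounds serially diluted in DMSO, then into HBS-EP buffer at 5% DMSO final. Contact time 30 s at 75 μL/min.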
# Chain of Protein arginine N-methyltransferase 6 (Q96LA8 whole entry): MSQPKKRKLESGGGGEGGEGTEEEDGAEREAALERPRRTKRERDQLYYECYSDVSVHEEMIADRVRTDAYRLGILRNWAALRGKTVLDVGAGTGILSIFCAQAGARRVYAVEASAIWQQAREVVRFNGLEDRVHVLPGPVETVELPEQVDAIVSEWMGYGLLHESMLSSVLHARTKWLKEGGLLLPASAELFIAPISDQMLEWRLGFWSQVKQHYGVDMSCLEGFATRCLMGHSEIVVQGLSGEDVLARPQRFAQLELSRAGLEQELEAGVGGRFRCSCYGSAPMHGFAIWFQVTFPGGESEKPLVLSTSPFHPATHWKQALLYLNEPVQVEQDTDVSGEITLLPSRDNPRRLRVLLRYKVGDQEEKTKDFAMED
SMILES,IC50 [1],IC50 ([3]; read-out: IC50) [µM],IC50 [4],inhibition [5],inhibition [6],IC50 ([1]; read-out: IC50) [µM],IC50 [3],further results
NCC(=O)NCc1cccnc1Oc1ccc(F)cc1F,Not Active,–,–,–,–,–,–,–
CNCCN1CCC(OCc2ccccc2)CC1,–,–,–,–,–,–,–,inhibition [2]: Active
C[C@@H](N)C(=O)NCc1cccnc1Oc1ccc(F)cc1F,Not Active,> 40,–,–,–,–,–,–
CC(Cc1c[nH]c2ccccc12)NC(=O)CN (configuration not stated),Not Active,> 65,Not Active,Active,Active,–,–,–
Cc1cc(C)cc(Oc2ccc(CNC(=O)[C@H](C)N)cc2C)c1,–,0.05,–,–,–,5.2,–,IC50 ([4]; read-out: IC50): > 50 µM; Ratio IC50 [7]: > 100; IC50 [8]: > 100 µM; IC50 [9]: > 100 µM; IC50 [10]: > 100 µM; IC50 [11]: > 100 µM; inhibition [12]: Active; inhibition [13]: Active; inhibition [14]: inactive; inhibition [2]: inactive
C[C@H](N)C(=O)NCc1cccnc1Oc1ccc(F)cc1F,–,1.9,Not Active,Active,Active,14,–,ΔTm [15]: 2.1 °C; ΔTm [16]: 1.9 °C; Activity [17]: Active; Activity [18]: Active; Kd ([19]; read-out: Kd): 9 µM
CC(N)C(=O)NCc1ccccc1 (configuration not stated),Not Active,> 20,Not Active,Active,Active,–,–,–
NCC(=O)NCCc1ccccc1,Not Active,20.5,Not Active,–,–,–,–,Kd [19]: Not Active
CC(C)(N)C(=O)NCc1cccnc1Oc1ccc(F)cc1F,Not Active,–,–,–,–,–,Not Active,–
CN(CCN)Cc1ccccc1,–,7.5,–,Active,Active,2.5,–,IC50 ([4]; read-out: IC50): 6 µM
C[C@H](N)C(=O)NCc1cccnc1N(C)Cc1ccccc1,Not Active,> 30,Not Active,Active,Active,–,–,–
CNCCN1CCCC1,–,3.1,–,Active,Active,1.9,–,IC50 ([4]; read-out: IC50): 10 µM
CCC(c1ccc(OC)cc1)N(C)CCN (configuration not stated),–,–,Not Active,–,–,> 25,Not Active,–
CNCCNC1CCN(c2cccc(-c3ccnc(C)n3)c2)CC1,–,11.1,–,Active,Active,8.9,–,IC50 ([4]; read-out: IC50): 26 µM
Cc1cc(C)n(-c2ccc(CNC(=O)C(C)N)cc2)n1 (configuration not stated),Not Active,–,–,–,–,–,Not Active,–
CNCC(=O)NCc1cccnc1Oc1ccc(F)cc1F,Not Active,–,–,–,–,–,Not Active,–
NCCN1CCC(c2nnc(Cn3ccnc3)n2C2CC2)CC1,Not Active,> 50,Not Active,Active,Active,–,–,–
CN[C@@H](C)C(=O)NCc1cccnc1Oc1ccc(F)cc1F,Not Active,–,–,–,–,–,Not Active,–
Cc1cc(OCCNCCN)ccc1C(C)C,Not Active,16.6,Not Active,–,–,–,–,Kd [19]: Not Active
NC1(C(=O)NCc2cccnc2Oc2ccc(F)cc2F)CC1,Not Active,–,–,–,–,–,Not Active,–
